Source: PubChem BioAssay
The list is not random: actives were taken first. Their share in the collection is about 11%.
S1P3 agonist = human S1P3 receptor agonists, primary screen, cell-based, primary and confirmation, NFAT-BLA reporter | Sphingosine 1-phosphate receptor 3 (Homo sapiens), Q99500 | S1P3 NFAT-BLA reporter cells, agonism, FRET ratio; relative to 1 µM S1P, basal subtracted | activation, % at 4.5 µM | actives 0.1% (n = 60,000);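 active = activation above the screen-wide mean plus 3 SD, cut at about 4.5% in these data, passing the limit was not always enough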
Target sequence (Q99500 whole entry, looked up): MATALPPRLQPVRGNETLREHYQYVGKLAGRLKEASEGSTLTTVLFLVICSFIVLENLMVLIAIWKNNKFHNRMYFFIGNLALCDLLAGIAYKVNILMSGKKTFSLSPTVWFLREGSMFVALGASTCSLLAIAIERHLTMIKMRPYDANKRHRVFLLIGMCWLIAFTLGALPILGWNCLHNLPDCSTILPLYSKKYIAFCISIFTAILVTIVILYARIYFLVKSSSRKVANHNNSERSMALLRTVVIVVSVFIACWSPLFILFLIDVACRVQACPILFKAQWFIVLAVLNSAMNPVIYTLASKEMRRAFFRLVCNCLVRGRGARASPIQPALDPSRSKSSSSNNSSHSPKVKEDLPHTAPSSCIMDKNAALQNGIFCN
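Material: Human S1P3 NFAT-BLA reporter CHO cells | Incubation: Overnight plating, 4 h compound 37 °C, 2 h substrate RT | Signal: FRET β-lactamase substrate fluorescence, excitation 405 nm, 460/535 nm emission ratio, background-subtracted | Compound: 4.5 µM final, single dose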
M1 antagonist = antagonists of rat M1 muscarinic receptor. Muscarinic acetylcholine receptor M1 (Rattus norvegicus), P08482. CHO-M1 cells, Fluo-4 calcium, ACh EC80 antagonist mode; hits give low values. B-score at 10 µM. actives 3.4% (n = 64,000). AID 628, 2007;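 active = calcium fluorescence response, raw or row-and-column corrected B-score, differing from the plate sample mean either way at a set confidence level, mostly lower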
M1 agonist = M1 muscarinic receptor agonists, primary screen, CHO-M1 cells, Fluo-4 calcium, agonist mode; actives 3% (n = 64,000); AID 626, 2007; Fluo-4 calcium fluorescence; hits give high values; B-score at 10 µM; Muscarinic acetylcholine receptor M1;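 active = fluorescence rise, raw or as B-score row- and column-corrected plate score, outside the 99.7% band of its plate's samples, either direction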
S1P1 ag pot = S1P1 agonists and agonism potentiators, primary screen, cell-based, primary and confirmation screens, CRE-bla reporter. Sphingosine 1-phosphate receptor 1 (Homo sapiens), P21453. S1P1 CRE-bla cells, forskolin, beta-lactamase FRET, potentiator mode; S1P1 agonist co-added at EC20, 2 nM; 100% = saturating reference agonist, 0% = basal. activation, % at 9.5 µM. actives 0.57% (n = 56,000). AID 449, 2006;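 active = activation above a cutoff set at the mean activation of all tested compounds plus 3 SD, cut at about 54% in these data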;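 also: forskolin at 4 µM as EC80 and the EC20 agonist is SEW2871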
D1 mod = D1 CRE-luciferase signal change, two-sided – cell-based, HEK293 D1, dopamine EC30, D1 allosteric modulator project, primary screen. D(1A) dopamine receptor (Homo sapiens), P21728. dopamine EC30 potentiation; actives deviate in either direction. B-score at 10 µM. actives 5.9% (n = 58,000). AID 641, 2007;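 active = luminescence count or its row- and column-corrected plate score outside the 99.7% band of the plate's sample wells, on either side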
D1 mod confirm = D1 receptor positive allosteric modulators, retest, confirmation, cell-based, HEK293 D1, CRE-luciferase, duplicate; dopamine EC30 potentiation; hits give high values; actives 88% (n = 2,200); shares compounds with D1 mod; luminescence at 10 µM;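 active = luminescence in either of two replicates above the same-plate mean plus 3 SD of the low-dose dopamine control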
D1 no dopamine = D1 receptor agonism without dopamine, confirmation, mechanism study for D1 allosteric modulator project, cell-based, HEK293 D1, CRE-luciferase, secondary assay 1. actives 0.8% (n = 1,900). shares compounds with D1 mod. luminescence, no dopamine; hits give high values. luminescence at 10 µM; in the data active = luminescence above about 3900
Isoprot counter = isoproterenol response counter-screen activity for D1 modulators; shares compounds with D1 mod; HEK293 D1 CRE-luciferase, isoproterenol EC30 counter-screen; hits give high values; luminescence at 10 µM; actives 63% (n = 2,200);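 active = luminescence in either replicate above plate mean of wells with a partly effective reference agonist dose plus 3 SD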;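 also: isoproterenol raises cAMP through native beta-adrenoceptor Gs so signal bypasses D1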
A number is an active result; n = inactive; x = no result given.

SMILES | S1P3 agonist | M1 antagonist | M1 agonist | S1P1 ag pot | D1 mod | D1 mod confirm | D1 no dopamine | Isoprot counter
CCOC(=O)c1sc(NC(=O)CSc2nnc(C)s2)c(C(=O)OCC)c1C | n | n | n | n | 6.08 | 25484 | n | 4392
COC(=O)CSc1nc2sc(C)c(C)c2c(=O)n1C | n | n | n | n | 6.1 | 7584 | n | 2964
Cn1c(=O)c2c(nc(SCCCO)n2Cc2ccccc2Cl)n(C)c1=O | n | n | n | n | 3.9 | 6636 | n | n
CC(C)(C)CC(=O)N1CCC(c2nc3c(nnn3Cc3c(F)cccc3Cl)c(=O)[nH]2)CC1 | n | n | n | n | n | x | x | x
O=C(CSc1nnc2scc(-c3ccc(Cl)cc3)n12)NCc1ccc2c(c1)OCO2 | n | n | n | x | 6.29 | 13884 | n | 6312
CC(C)C(CCN1C(=O)CCC1=O)C1CCOC(C)(C)C1 (centres undefined) | x | n | n | x | x | x | x | x
COc1ccccc1-c1nnc2n1N=C(C(C)(C)C)CS2 | n | n | n | n | 3.97 | 10640 | n | n
O=C(COc1ccccc1)Nc1ccccc1N1CCCCC1 | n | n | n | n | 3.4 | n | x | n
O=C(Cn1nnc(-c2ccccc2F)n1)Nc1ccc(S(=O)(=O)NC2CCCC2)cc1 | n | x | x | n | n | x | x | x
NC(=O)c1cc(-c2ccccc2)nc(Oc2ccccc2)n1 | n | n | n | n | 8.9 | 10904 | x | 2736
CC(=O)c1c(C)[nH]c(C(=O)OCn2nnc3ccccc3c2=O)c1C | n | n | n | n | 2.4 | n | x | n
C=C(C)CSc1nc(N)cc(=O)[nH]1 | n | n | n | n | n | x | x | x
O=C1CCCC(O)=C1C(C#Cc1ccccc1)C1=C(O)CCCC1=O | n | x | x | n | 3.6 | n | n | n
CCOC(=O)CCC(=O)N1CCOCCN(C(=O)CCC(=O)OCC)CCOCC1 | n | n | n | n | n | x | x | x
COc1ccc(Cl)cc1NC(=O)C1CSC(c2ccncc2)=N1 (centres undefined) | n | n | n | n | n | x | x | x
COc1ccc(S(=O)(=O)NC(CC(=O)NCc2ccco2)c2ccco2)cc1 (centres undefined) | n | n | n | n | n | x | x | x
CCCCCCn1c(SCC(=O)OC)nc2c1c(=O)[nH]c(=O)n2C | n | n | n | n | 4.67 | n | n | 2984
CCn1c2c(c3cc(Cl)ccc31)CCCC2=O | n | n | n | n | n | x | x | x
Cn1c(=O)[nH]c(=O)c2c1nc(N1CCOCC1)n2CCSc1ncccn1 | n | n | n | n | n | x | x | x
COc1ccc(CN(Cc2ccccn2)S(=O)(=O)c2ccc(-n3cnnn3)c(OC)c2)cc1 | n | n | n | n | n | x | x | x
N#Cc1cc2ccccc2nc1SCc1ccccn1 | n | n | n | n | 4.44 | 8624 | x | 3144
CCOc1ccc(-c2nnn(CC(=O)NCc3ccc(OC)cc3)n2)cc1OCC | n | n | n | n | 5.3 | 6444 | n | n
O=C(NCc1ccco1)c1nn(-c2ccccc2)c(=O)c2ccccc12 | n | n | n | n | 5.21 | 15012 | n | n
CCOc1cccc(-c2nnc3n2N=C(c2cc(OC)ccc2OC)CS3)c1 | x | n | n | x | 17.2 | 13520 | x | 10932
CC(=O)c1ccc(OCC(O)CN2CCN(Cc3ccccc3)CC2)cc1 (centres undefined) | n | n | n | n | n | x | x | x
SMILES | S1P3 agonist | M1 antagonist | M1 agonist | S1P1 ag pot | D1 mod | D1 mod confirm | D1 no dopamine | Isoprot counter
CC1(C)CC(=O)C(C=NCC2CCN(C(=O)Nc3ccccc3)CC2)=C(O)C1 | n | n | n | n | n | x | x | x
COc1ccc(/C=N/n2c(SC)nnc2-c2ccccc2)cc1C | n | n | n | n | 16 | 23520 | n | 15392
CCCc1cc(C(=O)Nc2sc(C(C)=O)c(C)c2C(=O)OCC)no1 | n | n | n | n | 6.53 | 7336 | n | n
CC(=O)Nc1ccc(NC(=O)CSC2=NCCS2)cc1 | n | n | n | n | n | x | x | x
COc1ccc(CN(Cc2cccnc2)S(=O)(=O)c2ccc(-n3cnnn3)c(C)c2)cc1OC | n | n | n | n | 3.7 | 7956 | n | n
CCNc1nc(NCC)n2c(SCc3nc4ccccc4c(=O)[nH]3)nnc2n1 | n | n | n | n | 27 | 21452 | n | 6556
CCC(COC(=O)Nc1cccc(C)c1)NC(=O)OCC(C)C (centres undefined) | n | n | n | n | n | x | x | x
O=C(CSCC(=O)N1CCCCC1)OCC(=O)c1c[nH]c2ccccc12 | n | n | n | n | n | x | x | x
Cc1csc(NC(=O)CSc2nnc(Cn3c(=O)sc4ccccc43)n2-c2ccccc2)n1 | n | n | n | n | n | x | x | x
O=C(c1ccccc1Br)N1CCN(c2ccccc2)CC1 | n | n | n | n | n | x | x | x
Cc1noc(NS(=O)(=O)c2ccc(N3Cc4ccccc4C3=O)cc2)c1C | x | n | n | x | 6.58 | 15188 | n | 2956
CCOC(=O)c1nnn(-c2nonc2N)c1-c1ccc(OC)cc1 | n | n | n | n | 11 | 22732 | n | 4492
COc1ccc(-c2nc(N3CCOCC3)nc3nn4c(C)c(CCC(=O)O)c(C)nc4c23)cc1 | n | n | n | n | n | x | x | x
CSc1nc2oc3c(c2c2nncn12)CC(C)(C)SC3 | n | n | n | n | 5.7 | 9128 | n | n
Cc1noc(/C=C/N(C)C)c1S(=O)(=O)N1CCCC(C(=O)NCc2ccccc2Cl)C1 (centres undefined) | n | n | n | n | n | x | x | x
COc1ccc(-c2nnc3n2N=C(c2cccc(Br)c2)CS3)cc1OC | n | n | n | n | n | x | x | x
CCCCCn1c(Sc2nc3ccccc3s2)nc2c1c(=O)[nH]c(=O)n2C | n | n | n | n | 16.6 | 22672 | n | 8564
COC(=O)c1ccc(NC(=O)CSc2nnc(CNc3ccc(F)cc3)n2C)cc1 | n | n | n | n | n | x | x | x
CCC(NC(C)C)C(O)c1ccc(O)c2[nH]c(=O)ccc12 (centres undefined) | n | n | n | n | 14 | 8644 | 3980 | 5668
CCn1ncc(C2=NOC(C(=O)NCc3ccccc3)C2)c1C (centres undefined) | n | n | n | n | 7.7 | 12364 | n | n
CCCS(=O)(=O)N1CCN(S(=O)(=O)c2ccc(F)cc2)CC1 | n | n | n | x | n | x | x | x
CCCCN(CC)C(=O)c1ccc(Cl)c(Cl)c1 | n | n | n | x | 3.8 | 7124 | n | n
CCOc1ccccc1NC(=O)Cn1nnc(-c2ccc(OCC)c(OCC)c2)n1 | n | n | n | n | 29 | 19636 | n | 6380
